# Active and inactive are the calls of the source. No cut-off for these calls is given here.
# How the values were obtained:
# [1] = target: Fibroblast growth factor 1 (Homo sapiens, UniProt P05230); assay: Binding affinity to FGF-1 by surface plasmon resonance assay
# Method in brief: (§1)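 Solution-affinity SPR on heparin-coated CM4 chips. FGF-1 measured in HBS-EP (10 mM HEPES pH 7.4, 150 mM NaCl, 3.0 mM EDTA, 0.005% polysorbate 20); FGF-2 measured in HBS-EP with 300 mM NaCl. Kd is the average of at least duplicate measurements ± SD.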
# [2] = target: Fibroblast growth factor 2 (Homo sapiens, UniProt P09038); assay: Binding affinity to FGF-2 by surface plasmon resonance assay; method in brief: as §1
# Fibroblast growth factor 2, sequence (P09038 143-288 limits assumed): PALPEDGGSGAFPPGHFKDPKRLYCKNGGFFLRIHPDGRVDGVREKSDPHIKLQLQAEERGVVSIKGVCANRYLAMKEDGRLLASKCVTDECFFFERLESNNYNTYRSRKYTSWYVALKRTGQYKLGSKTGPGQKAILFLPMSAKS
# Heparanase = target: T1, Heparanase (Homo sapiens, UniProt Q9Y251); assay: Inhibition of human recombinant heparanase after 2 to 24 hrs by WST1 dye based fondaparinux assay
# T1 sequence (Q9Y251 whole entry): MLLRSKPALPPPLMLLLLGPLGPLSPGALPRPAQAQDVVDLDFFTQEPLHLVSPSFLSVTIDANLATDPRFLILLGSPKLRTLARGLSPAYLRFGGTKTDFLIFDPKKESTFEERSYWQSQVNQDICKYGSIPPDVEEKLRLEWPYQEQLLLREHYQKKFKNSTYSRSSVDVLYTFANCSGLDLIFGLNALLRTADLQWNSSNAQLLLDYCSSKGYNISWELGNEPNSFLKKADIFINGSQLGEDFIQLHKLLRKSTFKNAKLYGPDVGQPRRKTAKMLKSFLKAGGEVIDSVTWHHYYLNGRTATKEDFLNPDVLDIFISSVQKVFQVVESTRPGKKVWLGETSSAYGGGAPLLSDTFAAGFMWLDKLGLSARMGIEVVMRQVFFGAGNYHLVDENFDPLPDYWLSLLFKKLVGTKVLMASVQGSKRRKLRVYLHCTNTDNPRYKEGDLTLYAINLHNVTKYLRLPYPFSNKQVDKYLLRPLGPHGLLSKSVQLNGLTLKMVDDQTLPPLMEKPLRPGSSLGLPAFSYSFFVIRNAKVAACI
# HUVEC [3] = assay: Antiangiogenic activity in FGF1-stimulated HUVEC cells after 72 hrs by CellTiter assay; assay type: functional, cell-based; conditions: Homo sapiens
# HUVEC [4] = assay: Antiangiogenic activity in FGF2-stimulated HUVEC cells after 72 hrs by CellTiter assay; assay type: functional, cell-based; conditions: Homo sapiens
# HUVEC [5] = assay: Antiangiogenic activity in VEGF-stimulated HUVEC cells after 72 hrs by CellTiter assay; assay type: functional, cell-based; conditions: Homo sapiens
# HMVEC [6] = assay: Antiangiogenic activity in FGF1-stimulated HMVEC cells after 72 hrs by CellTiter assay; assay type: functional, cell-based; conditions: Homo sapiens
# HMVEC [7] = assay: Antiangiogenic activity in FGF2-stimulated HMVEC cells after 72 hrs by CellTiter assay; assay type: functional, cell-based; conditions: Homo sapiens
# HMVEC [8] = assay: Antiangiogenic activity in VEGF-stimulated HMVEC cells after 72 hrs by CellTiter assay; assay type: functional, cell-based; conditions: Homo sapiens
# HUVEC [9] = assay: Antiangiogenic activity in HUVEC cells assessed as inhibition of tube formation at 10 uM after 18 hrs by matrigel assay; assay type: functional; conditions: Homo sapiens
# Method in brief: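 HUVECs (passage 4 or 5, 70–80% confluent) suspended at 4 × 10⁵/mL in EGM2 with all supplements except heparin, mixed 1:1 with compound (final 10, 50 or 100 μM) in triplicate. Plated on growth factor-reduced Matrigel for 18 h. Branching nodes joining ≥3 tubules counted manually by phase-contrast microscopy. Reported as % inhibition versus untreated cells.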
# Plasma [10] = assay: Anticoagulant activity in pooled human plasma assessed as activated partial thromboplastin time at 0.1 mg/ml; assay type: ADME, cell-free
# Method in brief: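 APTT of pooled normal human plasma measured with compound at 0–100 μg/mL in PBS on a ball coagulameter, using unfractionated heparin as the reference. Normal range 26–36 s; coefficient of variation 2% at 36 s and 5–7% at 90 s or above. Values are the mean of two determinations.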
# Plasma [11] = assay: Anticoagulant activity in pooled human plasma assessed as prolongation of the recalcification time at 0.1 mg/ml by Heptest assay; assay type: ADME, cell-free
# Method in brief: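 Heptest clotting time in pooled normal human plasma; normal range 13–20 s. Values are the mean of two determinations.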
# [12] = target: Vascular endothelial growth factor A (Homo sapiens) (UniProt P15692); assay: Binding affinity to VEGF by surface plasmon resonance assay
# Aorta [13] = assay: Antiangiogenic activity in Sprague-Dawley rat aorta assessed as inhibition of tube formation dosed daily at 10 uM measured up to 8 days by matrigel assay; assay type: functional
# Method in brief: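 Aortas from 6–10-week Sprague–Dawley rats were cut into 1 mm rings, bisected and embedded in Matrigel. Cultured in EBM-2 with 2% FCS and supplements except heparin, without exogenous growth factors. Compound was usually given at two concentrations within 1–50 μM from 10 mM PBS stocks, replenished every 48 h. Microvessels were scored 0–5 up to 8 days by two independent investigators.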
# HUVEC [14] = assay: Antiangiogenic activity in HUVEC cells assessed as inhibition of tube formation after 18 hrs by matrigel assay; assay type: functional, cell-based; conditions: Homo sapiens
# Method in brief: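 HUVECs at passage 4–5 (70–80% confluent) resuspended at 4 × 10⁵/mL in EGM2 with all supplements except heparin. Cells mixed with compound to final 10, 50 or 100 μM and plated in triplicate on growth-factor-reduced Matrigel for 18 h. Branching nodes joining three or more tubules counted by phase-contrast microscopy; percent inhibition versus untreated cells.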
# Aorta [15] = assay: Antiangiogenic activity in Sprague-Dawley rat aorta assessed as inhibition of tube formation measured up to 8 days by matrigel assay; assay type: functional, tissue-based; conditions: 192 h
# Method in brief: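 Aortas from 6–10-week Sprague–Dawley rats cut into 1 mm rings, bisected and embedded in Matrigel. Cultured in EBM-2 with 2% FCS, supplements but no heparin and no added growth factor. Compound usually given at two concentrations within 1–50 μM (10 mM PBS stock), medium renewed every 48 h. Microvessels scored 0–5 up to 8 days by two independent observers.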
# Aorta [16] = assay: Cytotoxicity against Sprague-Dawley rat aorta assessed as VEGF-induced microvessel formation measured 6 days post compound treatment grown on fresh medium containing VEGF; assay type: tissue-based; conditions: 144 h
# Method in brief: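 Viability check on rat aortic ring cultures: after compound exposure, compound/medium withdrawn on day 6 or 7 and replaced with complete medium containing VEGF (typically 10 ng/mL) for up to 7 further days. Renewed microvessel sprouting taken as evidence of viable tissue.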
# Rattus norvegicus = assay: Elimination half life in Sprague-Dawley rat at 10 mg/kg, sc using [3H]-labeled compound administered as three bolus doses at 96 hrs interval; assay type: ADME, organism-based; set-up: dose 10 mg/kg, route subcutaneous; conditions: in vivo
# Fibroblast growth factor 1, sequence (P05230 whole entry): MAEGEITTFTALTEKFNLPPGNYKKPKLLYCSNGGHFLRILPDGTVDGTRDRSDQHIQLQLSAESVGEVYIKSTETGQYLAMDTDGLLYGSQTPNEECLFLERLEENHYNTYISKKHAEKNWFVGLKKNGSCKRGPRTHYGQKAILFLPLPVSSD
Kd [1],Ki (Heparanase),Compound,Kd [2],IC50 (HUVEC [3]),IC50 (HUVEC [4]),IC50 (HUVEC [5]),Activity (HMVEC [6]),Activity (HMVEC [7]),Activity (HMVEC [8]),inhibition at 10 µM (HUVEC [9]),APTT (Plasma [10]),Time (Plasma [11]),Kd [12],inhibition (INH) (Aorta [13]),IC50 (HUVEC [14]),IC50 (Aorta [15]),Activity (Aorta [16]),beta t1/2 (Rattus norvegicus)
0.44 nM,6 nM,CCCCCCCCCCCCCCCCCC(=O)NCCCO[C@H]1O[C@H](COS(=O)(=O)[O-])[C@@H](OS(=O)(=O)[O-])[C@H](OS(=O)(=O)[O-])[C@@H]1O[C@H]1O[C@H](COS(=O)(=O)[O-])[C@@H](OS(=O)(=O)[O-])[C@H](O[C@H]2O[C@H](COS(=O)(=O)[O-])[C@@H](OS(=O)(=O)[O-])[C@H](O[C@H]3O[C@H](COS(=O)(=O)[O-])[C@@H](OS(=O)(=O)[O-])[C@H](OS(=O)(=O)[O-])[C@@H]3OS(=O)(=O)[O-])[C@@H]2OS(=O)(=O)[O-])[C@@H]1OS(=O)(=O)[O-].[Na+].[Na+].[Na+].[Na+].[Na+].[Na+].[Na+].[Na+].[Na+].[Na+].[Na+].[Na+].[Na+],108 nM,1540 nM,700 nM,600 nM,Active,Active,Active,> 80%,68.1 s,24.5 s,40 nM,,,,,
9.7 nM,3.7 nM,CC(C)CCC[C@@H](C)[C@H]1CC[C@H]2[C@@H]3CC[C@H]4C[C@@H](OCc5cn([C@@H]6O[C@H](COS(=O)(=O)[O-])[C@@H](O[C@H]7O[C@H](COS(=O)(=O)[O-])[C@@H](O[C@H]8O[C@H](COS(=O)(=O)[O-])[C@@H](O[C@H]9O[C@H](COS(=O)(=O)[O-])[C@@H](OS(=O)(=O)[O-])[C@H](OS(=O)(=O)[O-])[C@H]9OS(=O)(=O)[O-])[C@H](OS(=O)(=O)[O-])[C@H]8OS(=O)(=O)[O-])[C@H](OS(=O)(=O)[O-])[C@H]7OS(=O)(=O)[O-])[C@H](OS(=O)(=O)[O-])[C@H]6OS(=O)(=O)[O-])nn5)CC[C@]4(C)[C@H]3CC[C@]12C.[Na+].[Na+].[Na+].[Na+].[Na+].[Na+].[Na+].[Na+].[Na+].[Na+].[Na+].[Na+].[Na+],390 nM,2300 nM,640 nM,2200 nM,Active,Active,Active,,104 s,45.5 s,95 nM,>80%,,,,
,,CC(C)CCC[C@@H](C)[C@H]1CC[C@H]2[C@@H]3CC[C@H]4C[C@@H](O[C@@H]5O[C@H](COS(=O)(=O)[O-])[C@@H](O[C@H]6O[C@H](COS(=O)(=O)[O-])[C@@H](O[C@H]7O[C@H](COS(=O)(=O)[O-])[C@@H](O[C@H]8O[C@H](COS(=O)(=O)[O-])[C@@H](OS(=O)(=O)[O-])[C@H](OS(=O)(=O)[O-])[C@H]8OS(=O)(=O)[O-])[C@H](OS(=O)(=O)[O-])[C@H]7OS(=O)(=O)[O-])[C@H](OS(=O)(=O)[O-])[C@H]6OS(=O)(=O)[O-])[C@H](OS(=O)(=O)[O-])[C@H]5OS(=O)(=O)[O-])CC[C@]4(C)[C@H]3CC[C@]12C.[Na+].[Na+].[Na+].[Na+].[Na+].[Na+].[Na+].[Na+].[Na+].[Na+].[Na+].[Na+].[Na+],390 nM,,,,Active,Active,Active,> 80%,71.9 s,28.6 s,28.9 nM,>80%,2000 nM,1100 nM,Non-toxic,> 50 h

Compound,Kd [1],Ki (Heparanase),Kd [2],IC50 (HUVEC [3]),IC50 (HUVEC [4]),IC50 (HUVEC [5]),Activity (HMVEC [6]),Activity (HMVEC [7]),Activity (HMVEC [8]),inhibition at 10 µM (HUVEC [9]),APTT (Plasma [10]),Time (Plasma [11]),Kd [12],inhibition (INH) (Aorta [13]),IC50 (HUVEC [14]),IC50 (Aorta [15]),Activity (Aorta [16]),beta t1/2 (Rattus norvegicus)
CC(C)CCC[C@@H](C)[C@H]1CC[C@H]2[C@@H]3CC[C@H]4C[C@@H](O[C@H]5O[C@H](COS(=O)(=O)[O-])[C@@H](OS(=O)(=O)[O-])[C@H](OS(=O)(=O)[O-])[C@@H]5O[C@H]5O[C@H](COS(=O)(=O)[O-])[C@@H](OS(=O)(=O)[O-])[C@H](O[C@H]6O[C@H](COS(=O)(=O)[O-])[C@@H](OS(=O)(=O)[O-])[C@H](O[C@H]7O[C@H](COS(=O)(=O)[O-])[C@@H](OS(=O)(=O)[O-])[C@H](OS(=O)(=O)[O-])[C@@H]7OS(=O)(=O)[O-])[C@@H]6OS(=O)(=O)[O-])[C@@H]5OS(=O)(=O)[O-])CC[C@]4(C)[C@H]3CC[C@]12C.[Na+].[Na+].[Na+].[Na+].[Na+].[Na+].[Na+].[Na+].[Na+].[Na+].[Na+].[Na+].[Na+],0.6 nM,5.8 nM,160 nM,1290 nM,800 nM,1200 nM,Active,Active,Active,> 80%,94 s,28 s,22 nM,>80%,,,,

# From ChEMBL document CHEMBL2057149 (J Med Chem, 2012)
